# ChEMBL document CHEMBL1147705, “Imidazolylpyrimidine based CXCR2 chemokine receptor antagonists” (Bioorg Med Chem Lett, 2006)
# Columns and labels:
# [1] = target: T1, C-X-C chemokine receptor type 2 (Homo sapiens, UniProt P25025); experiment: Binding affinity to human CXCR2 receptor transfected in CHO cell; assay type: cell-based
# T1 sequence (P25025 whole entry): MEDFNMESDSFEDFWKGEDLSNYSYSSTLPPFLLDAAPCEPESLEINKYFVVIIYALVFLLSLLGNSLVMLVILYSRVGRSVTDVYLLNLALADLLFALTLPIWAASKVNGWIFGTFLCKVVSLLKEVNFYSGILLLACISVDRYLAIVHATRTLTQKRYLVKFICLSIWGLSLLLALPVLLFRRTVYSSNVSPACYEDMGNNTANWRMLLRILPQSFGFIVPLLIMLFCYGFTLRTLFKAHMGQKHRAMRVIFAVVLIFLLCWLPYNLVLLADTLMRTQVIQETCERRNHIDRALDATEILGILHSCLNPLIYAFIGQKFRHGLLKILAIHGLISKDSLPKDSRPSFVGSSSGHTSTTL
# [2] = Stability in rat liver microsome at 10 uM after 30 min; assay type: ADME; conditions: liver microsomes, read-out: Stability
# In short: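 Compound at 10 µM incubated with rat liver microsomal enzyme (300 nM) for 30 min at 37 °C; percent of parent remaining after 30 min quantified by LC. Values are means of at least two experiments, standard deviation <±30%.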
# [3] = Oral bioavailability in rat at […], iv and po; assay type: ADME, organism-based; conditions: in vivo
# [4] = Cmax in dog at 4 umol/kg, po; assay type: ADME, organism-based, Canis lupus familiaris; parameters: dose 4 umol/kg, route oral; conditions: in vivo
# [5] = Oral bioavailability in dog at 2 umol/kg, iv and 4 umol/kg, po; assay type: ADME, organism-based, Canis lupus familiaris; conditions: in vivo
# [6] = Half life in rat at 4 umol/kg, iv and po; assay type: ADME, organism-based; conditions: in vivo
# In short: (§1)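 Rats (n = 3) dosed 4 µmol/kg by iv and po routes; plasma pharmacokinetic profile followed after each route to derive the parameters.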
# [7] = Clearance in rat at 4 umol/kg, iv and po; assay type: ADME, organism-based; conditions: in vivo; in short: as §1
# [8] = Volume of distribution in rat at 4 umol/kg, iv and po; assay type: ADME, organism-based; conditions: in vivo, read-out: Vdss; in short: as §1
# [9] = AUC (infinity) in rat at 4 umol/kg, po; assay type: ADME, organism-based; parameters: dose 4 umol/kg, route oral, time infinity; conditions: plasma; in short: as §1
# [10] = Cmax in rat at 4 umol/kg, po; assay type: ADME, organism-based; parameters: dose 4 umol/kg, route oral; conditions: in vivo; in short: as §1
# [11] = Half life in dog at 2 umol/kg, iv and 4 umol/kg, po; assay type: ADME, organism-based, Canis lupus familiaris; conditions: in vivo
# [12] = Clearance in dog at 2 umol/kg, iv and 4 umol/kg, po; assay type: ADME, organism-based, Canis lupus familiaris; conditions: in vivo
# [13] = Volume of distribution in dog at 2 umol/kg, iv and 4 umol/kg, po; assay type: ADME, organism-based, Canis lupus familiaris; conditions: in vivo, read-out: Vdss
# [14] = AUC (infinity) in dog at 4 umol/kg, po; assay type: ADME, organism-based, Canis lupus familiaris; parameters: dose 4 umol/kg, route oral, time infinity; conditions: plasma
SMILES,Ki [1],"remaining at 0.5 h, 10 µM [2]",other results
CCOCCCNC(=O)[C@H](CC(C)C)Nc1cc(CC)nc(-n2cnc(-c3ccc(OC(F)(F)F)cc3)c2)n1,57 nM,77%,bioavailability [3]: 18%
CCCCc1cc(N[C@@H](CC(C)C)C(=O)NCCCOCC)nc(-n2cnc(-c3ccc(OC(F)(F)F)cc3)c2)n1,17 nM,66%,bioavailability [3]: 7%
CCCCc1cc(N[C@@H](CC(C)C)C(=O)NCCCOCC)nc(-n2cnc(-c3ccc(C(F)(F)F)cc3)c2)n1,14 nM,80%,–
CCCCc1cc(N[C@@H](CC(C)C)C(=O)NCCCOCC)nc(-n2cnc(-c3ccc([N+](=O)[O-])cc3)c2)n1,160 nM,48%,–
CCCCc1cc(N[C@@H](CC(C)C)C(=O)NCCCOCC)nc(-n2cnc(-c3ccc(C#N)cc3)c2)n1,43 nM,50%,–
CCCCCCCCSc1cc(N[C@@H](CC(C)C)C(=O)NCCCOCC)nc(-n2ccnc2)n1,60 nM,26%,–
CCCCc1cc(N[C@@H](CC(C)C)C(=O)NCCCOCC)nc(-n2cnc(-c3ccc(OC)cc3)c2)n1,42 nM,30%,–
CCCc1cc(N[C@@H](CC(C)C)C(=O)NCCCOCC)nc(-n2cnc(-c3cccc(OC(F)(F)F)c3)c2)n1,35 nM,55%,bioavailability [3]: 7%
CCOCCCNC(=O)[C@H](CC(C)C)Nc1ccnc(-n2cnc(-c3ccc(OC(F)(F)F)cc3)c2)n1,200 nM,5%,bioavailability [3]: 4%
CCOCCCNC(=O)[C@H](CC(C)C)Nc1cc(C(C)(C)C)nc(-n2ccnc2)n1,6000 nM,83%,–
CCCc1cc(N[C@@H](CC(C)C)C(=O)NCCCOCC)nc(-n2cnc(-c3ccccc3OC(F)(F)F)c2)n1,50 nM,13%,bioavailability [3]: 5%
CCOCCCNC(=O)[C@H](CC(C)C)Nc1cc(C)nc(-n2cnc(-c3ccc(OC(F)(F)F)cc3)c2)n1,44 nM,67%,bioavailability [3]: 22%
CCCc1cc(N[C@@H](CC(C)C)C(=O)NCCCOCC)nc(-n2cnc(-c3ccc(OC(F)(F)F)cc3)c2)n1,25 nM,74%,Cmax [4]: 300 nM; bioavailability [5]: 25%; bioavailability [3]: 33%; half-life [6]: 2.7 h; clearance [7]: 9.83 mL/min/kg; Vd [8]: 1.99 L/kg; AUC(0-inf) [9]: 2.43 µM·h; Cmax [10]: 660 nM; half-life [11]: 1.1 h; clearance [12]: 12.1 mL/min/kg; Vd [13]: 2.79 L/kg; AUC(0-inf) [14]: 1.39 µM·h

# Continued, in another order:
Ki [1],"remaining at 0.5 h, 10 µM [2]",SMILES,other results
100 nM,2%,CCCCc1cc(N[C@@H](CC(C)C)C(=O)NCCCOCC)nc(-n2cnc(-c3ccccc3)c2)n1,–
> 10000 nM,27%,CCCCc1cc(N[C@@H](CC(C)C)C(=O)NCCCOCC)nc(-n2ccnc2C)n1,–
90 nM,25%,CCCCc1cc(N[C@@H](CC(C)C)C(=O)NCCCOCC)nc(-n2cnc(C)c2)n1,–
600 nM,–,CCCCc1cc(N[C@@H](CC(C)C)C(=O)NCCCOCC)nc(-n2cnc(-c3ccc(N)cc3)c2)n1,–
> 10000 nM,30%,CCCCc1cc(N[C@@H](CC(C)C)C(=O)NCCCOCC)nc(-n2cncn2)n1,–
27 nM,54%,CCCCc1cc(N[C@@H](CC(C)C)C(=O)NCCCOCC)nc(-n2cnc(-c3ccc(Cl)cc3)c2)n1,–
37 nM,20%,CCCCc1cc(N[C@@H](CC(C)C)C(=O)NCCCOCC)nc(-n2cnc(-c3ccc(F)cc3)c2)n1,–
120 nM,36%,CCCCCCCCc1cc(N[C@@H](CC(C)C)C(=O)NCCCOCC)nc(-n2ccnc2)n1,–
> 5000 nM,52%,CCCCc1cc(N[C@@H](CC(C)C)C(=O)NCCCOCC)nc(-c2ccncc2)n1,–
290 nM,50%,CCCCCCc1cc(N[C@@H](CC(C)C)C(=O)NCCCOCC)nc(-n2ccnc2)n1,–
40 nM,35%,CCCCc1cc(N[C@@H](CC(C)C)C(=O)NCCCOCC)nc(-n2cnc(-c3ccc(C)cc3)c2)n1,–
85 nM,13%,CCCCc1cc(N[C@@H](CC(C)C)C(=O)NCCCOCC)nc(-n2cnc(C(C)(C)C)c2)n1,–
1700 nM,68%,CCCCc1cc(N[C@@H](CC(C)C)C(=O)NCCCOCC)nc(-n2ccnc2)n1,–
32 nM,65%,CCCCc1cc(N[C@@H](CC(C)C)C(=O)NCCCOCC)nc(-n2cnc(-c3ccc(O)cc3)c2)n1,–
750 nM,36%,CCCCc1cc(N[C@@H](CC(C)C)C(=O)NCCCOCC)nc(-c2cccnc2)n1,–
